In ChEMBL document CHEMBL2169773, “Modified acidic nonsteroidal anti-inflammatory drugs as dual inhibitors of mPGES-1 and 5-LOX” (J Med Chem, 2012):
Active and inactive are the calls of the source. The rule behind the calls is not given here.

Assays:
[1] = biological target: T1, Polyunsaturated fatty acid 5-lipoxygenase (Homo sapiens, UniProt P09917); experiment: Inhibition of 5-lipoxygenase in A23187-stimulated human neutrophils assessed as inhibition of enzyme product formation by RP-HPLC analysis
T1 sequence (P09917 whole entry): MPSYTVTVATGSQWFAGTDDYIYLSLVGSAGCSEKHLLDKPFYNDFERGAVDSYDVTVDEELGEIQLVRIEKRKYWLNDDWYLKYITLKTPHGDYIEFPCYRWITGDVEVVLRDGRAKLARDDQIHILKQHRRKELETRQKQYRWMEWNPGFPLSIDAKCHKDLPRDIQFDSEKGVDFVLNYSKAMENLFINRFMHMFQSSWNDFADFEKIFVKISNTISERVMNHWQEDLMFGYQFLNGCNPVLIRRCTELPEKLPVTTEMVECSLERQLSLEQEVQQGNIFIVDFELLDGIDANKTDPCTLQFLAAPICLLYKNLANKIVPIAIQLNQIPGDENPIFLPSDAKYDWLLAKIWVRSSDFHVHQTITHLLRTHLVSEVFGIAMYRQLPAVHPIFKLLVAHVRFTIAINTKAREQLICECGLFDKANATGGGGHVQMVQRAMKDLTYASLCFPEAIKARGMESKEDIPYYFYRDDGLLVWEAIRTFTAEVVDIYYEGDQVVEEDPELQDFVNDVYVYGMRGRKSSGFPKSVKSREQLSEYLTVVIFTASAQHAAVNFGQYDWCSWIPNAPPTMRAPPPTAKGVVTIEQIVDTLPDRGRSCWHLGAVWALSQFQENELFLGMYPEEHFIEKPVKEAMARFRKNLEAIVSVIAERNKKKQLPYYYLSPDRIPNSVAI
How it was run: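 Whole-cell assay in human neutrophils stimulated with A23187 plus 20 μM exogenous arachidonic acid as substrate; BWA4C as reference inhibitor. IC50 calculated for selected compounds; mean with SE, n = 3−5.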

Prostaglandin E synthase = biological target: T2, Prostaglandin E synthase (Homo sapiens, UniProt O14684); experiment: Inhibition of mPGES-1 in human IL-1beta-stimulated A549 cell microsomes assessed as inhibition of PGE2 formation from PGH2 after 15 mins by RP-HPLC analysis; parameters: species or system Microsome
T2 sequence (O14684 whole entry): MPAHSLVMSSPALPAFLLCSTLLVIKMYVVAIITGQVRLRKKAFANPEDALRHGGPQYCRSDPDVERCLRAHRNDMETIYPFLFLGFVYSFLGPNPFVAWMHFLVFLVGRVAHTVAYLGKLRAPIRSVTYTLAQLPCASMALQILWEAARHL

[2] = biological target: T3, Prostaglandin G/H synthase 1 (Ovis aries) (UniProt P05979); experiment: Inhibition of ovine COX1 assessed as inhibition of 12-HHT formation measuring remaining activity preincubated at 10 uM for 5 mins before arachidonic acid addition by HPLC analysis
T3 sequence (whole entry): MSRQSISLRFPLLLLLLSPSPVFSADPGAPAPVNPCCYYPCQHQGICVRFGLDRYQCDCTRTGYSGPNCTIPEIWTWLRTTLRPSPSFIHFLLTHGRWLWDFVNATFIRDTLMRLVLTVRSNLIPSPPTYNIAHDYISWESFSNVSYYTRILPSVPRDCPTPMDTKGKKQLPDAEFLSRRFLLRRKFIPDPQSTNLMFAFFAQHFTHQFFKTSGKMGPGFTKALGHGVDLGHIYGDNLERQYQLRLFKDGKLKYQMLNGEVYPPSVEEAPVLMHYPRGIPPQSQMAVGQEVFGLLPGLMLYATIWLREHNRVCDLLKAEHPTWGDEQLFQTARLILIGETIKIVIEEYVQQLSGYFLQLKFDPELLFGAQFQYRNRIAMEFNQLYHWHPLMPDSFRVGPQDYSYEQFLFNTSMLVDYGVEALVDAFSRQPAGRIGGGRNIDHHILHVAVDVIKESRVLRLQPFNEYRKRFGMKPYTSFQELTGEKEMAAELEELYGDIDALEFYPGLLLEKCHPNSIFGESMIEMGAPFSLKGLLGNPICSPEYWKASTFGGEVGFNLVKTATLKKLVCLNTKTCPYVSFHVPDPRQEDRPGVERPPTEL
How it was run: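 Isolated ovine COX-1 in a cell-free assay, 5 μM arachidonic acid as substrate; compounds at fixed 10 μM. 12-HHT formation expressed as % activity versus vehicle control; mean with SE, n = 3.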

[3] = biological target: T3, Prostaglandin G/H synthase 1 (Ovis aries); experiment: Inhibition of ovine COX1 assessed as inhibition of 12-HHT formation preincubated at 10 uM for 5 mins before arachidonic acid addition by HPLC analysis
[4] = biological target: T4, Polyunsaturated fatty acid 5-lipoxygenase (Homo sapiens) (UniProt P09917); experiment: Inhibition of 5-lipoxygenase in A23187-stimulated human neutrophils assessed as remaining activity measuring enzyme product formation at 10 uM by RP-HPLC analysis relative to vehicle-treated control
T4 sequence (whole entry): T1 sequence (P09917 whole entry)
How it was run: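 Human neutrophils (whole cells) stimulated with A23187 and 20 μM exogenous arachidonic acid; test compounds at 10 μM. Activity expressed as % remaining versus vehicle control; BWA4C as reference inhibitor; mean with SE, n = 3−5.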

[5] = biological target: T5, Prostaglandin E synthase (Homo sapiens) (UniProt O14684); experiment: Inhibition of mPGES-1 in human IL-1beta-stimulated A549 cell microsomes assessed as remaining activity measuring PGE2 formation from PGH2 at 10 uM after 15 mins by RP-HPLC analysis; conditions: Microsome
T5 sequence (whole entry): T2 sequence (O14684 whole entry)
How it was run: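 Cell-free assay with microsomes from human A549 cells; PGE2 generation from 20 μM PGH2 substrate; compounds tested at 10 μM. Result given as % PGE2 formation remaining versus vehicle control; MK-886 reference; mean with SE, n = 3−5.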

Row | IC50 [1] | IC50 (Prostaglandin E synthase; read-out: IC50) [nM] | Activity [2] [%] | IC50 ([1]; read-out: IC50) [nM] | inhibition [3] | Activity [4] [%] | Activity [5] [%] | IC50 (Prostaglandin E synthase; a549) | Structure (SMILES)
1 | Not Active | 40600 | 23.3 |  |  |  |  |  | COc1ccc2c(c1)c(CC(=O)O)c(C)n2C(=O)c1ccc(Cl)cc1 [INDOMETHACIN]
2 |  | 2300 |  | 2900 | inactive |  |  |  | O=C(Cc1cn(-c2ccccc2)nc1-c1ccc(Cl)cc1)NS(=O)(=O)c1ccc(Cl)cc1
3 |  | 200 |  | 1600 | inactive |  |  |  | O=C(Cc1cn(-c2ccccc2)nc1-c1ccc(C#Cc2ccccc2)cc1)NS(=O)(=O)c1ccc(Cl)cc1
4 |  |  |  |  | inactive | 90.7 | 78.6 |  | CC(C(=O)NS(C)(=O)=O)c1cccc(C(=O)c2ccccc2)c1 (stereo not drawn)
5 |  | 1700 | 99.1 | 3500 | inactive |  |  |  | Cc1ccc(S(=O)(=O)NC(=O)Cc2cn(-c3ccccc3)nc2-c2ccc(-c3ccccc3)cc2)cc1
6 |  |  |  |  | inactive |  | 86.1 |  | CCOC(=O)Cc1c(C)n(Cc2ccc(Cl)cc2)c2ccc(C#Cc3ccccc3)cc12
7 |  | 1800 |  | 2000 | inactive |  |  |  | Cc1c(CC(=O)NS(=O)(=O)c2ccc(Cl)cc2)c2cc(C#Cc3ccccc3)ccc2n1Cc1ccc(Cl)cc1
8 |  |  |  |  | inactive | 91.2 | 67.9 |  | CC(C)Cc1ccc(C(C)C(=O)NS(C)(=O)=O)cc1 (stereo not drawn)
9 |  | 3400 |  | 2500 | inactive |  |  |  | Cc1ccc(S(=O)(=O)NC(=O)Cc2cn(-c3ccccc3)nc2-c2ccc(Cl)cc2)cc1
10 |  | 180 |  | 3900 | inactive |  |  |  | O=C(O)Cc1cn(-c2ccccc2)nc1-c1ccc(C#Cc2cccc(Cl)c2)cc1
11 |  | 160 | 77.8 | 3700 | inactive |  |  |  | O=C(O)Cc1cn(-c2ccccc2)nc1-c1ccc(C#Cc2ccc(Cl)cc2)cc1
12 |  | 5900 |  | 6800 | inactive |  |  |  | O=C(Cc1cn(-c2ccccc2)nc1-c1ccc(Cl)cc1)NS(=O)(=O)c1ccccc1
13 |  | 350 | 70.1 | 4700 | inactive |  |  |  | O=C(Cc1cn(-c2ccccc2)nc1-c1ccc(C#Cc2ccc(Cl)cc2)cc1)NS(=O)(=O)c1ccc(Cl)cc1
14 | Not Active |  |  |  | inactive |  | 92.5 |  | COc1ccc2cc(C(C)C(=O)NS(C)(=O)=O)ccc2c1 (stereo not drawn)
15 |  | 2800 | 83.1 | 1500 | inactive |  |  |  | Cc1ccc(S(=O)(=O)NC(=O)Cc2c(C)n(Cc3ccc(Cl)cc3)c3ccc(C#Cc4ccccc4)cc23)cc1
16 |  | 400 |  | 5000 | inactive |  |  |  | O=C(O)Cc1cn(-c2ccccc2)nc1-c1ccc(C#Cc2ccccc2)cc1
17 |  | 800 |  | 2300 | inactive |  |  |  | O=C(Cc1cn(-c2ccccc2)nc1-c1ccc(C#Cc2cccc(Cl)c2)cc1)NS(=O)(=O)c1ccc(Cl)cc1
18 |  | 1750 |  | 1700 | inactive |  |  |  | Cc1ccc(S(=O)(=O)NC(=O)Cc2c(C)n(Cc3ccc(Cl)cc3)c3ccc(Br)cc23)cc1
19 |  | 2500 |  | 900 | inactive |  |  |  | Cc1c(CC(=O)O)c2cc(C#Cc3ccccc3)ccc2n1Cc1ccc(Cl)cc1
20 |  |  |  |  | inactive | 67.7 | 78.6 |  | Cc1ccc(S(=O)(=O)NC(=O)C(C)c2ccc(CC(C)C)cc2)cc1 (stereo not drawn)
21 |  | 6400 | 89.4 | 2900 | inactive |  |  |  | COc1ccc2c(c1)c(CC(=O)NS(=O)(=O)c1ccc(C)cc1)c(C)n2C(=O)c1ccc(Cl)cc1
22 |  |  |  |  | inactive | 64.9 | 73.6 |  | COc1ccc2c(c1)c(CC(=O)NS(C)(=O)=O)c(C)n2C(=O)c1ccc(Cl)cc1
23 |  | 45000 |  |  |  | 59.7 |  |  | O=C(O)Cc1cn(-c2ccccc2)nc1-c1ccc(Cl)cc1 [LONAZOLAC CALCIUM]
24 |  |  |  |  | inactive | 72.1 | 98 |  | CS(=O)(=O)NC(=O)Cc1cn(-c2ccccc2)nc1-c1ccc(Cl)cc1
25 |  |  |  |  | inactive |  | 68.7 |  | COc1ccc2c(c1)c(C(=O)NCc1ccc(S(C)(=O)=O)cc1)c(C)n2C(=O)c1ccc(Cl)cc1
26 | Not Active |  |  |  |  |  |  | Not Active | COc1ccc2cc([C@H](C)C(=O)O)ccc2c1 [NAPROXEN]
27 | Not Active |  |  |  |  |  | 81.2 |  | CC(C)Cc1ccc(C(C)C(=O)O)cc1 (stereo not drawn) [IBUPROFEN]
28 | Not Active |  |  |  |  |  |  |  | CC(C(=O)O)c1cccc(C(=O)c2ccccc2)c1 (stereo not drawn) [KETOPROFEN]
29 | Not Active |  |  |  | inactive |  | 72.8 |  | COc1ccc2cc(C(C)C(=O)NS(=O)(=O)c3ccc(C)cc3)ccc2c1 (stereo not drawn)
30 |  |  |  |  | inactive | 78.9 | 76.3 |  | Cc1ccc(S(=O)(=O)NC(=O)C(C)c2cccc(C(=O)c3ccccc3)c2)cc1 (stereo not drawn)
